The source made the active and inactive calls. The calls are words filed in the database; no cut-off is given here.
Key:
[1] = system: HepG2; assay: Antiproliferative activity against human HepG2 cells assessed as reduction in cell viability after 48 hrs by MTT assay; assay type: functional, cell-based; conditions: HepG2, 48 h
Procedure, shortened: (§1)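 HepG2 or HeLa cells in DMEM with 10% FBS and 1% penicillin-streptomycin were preincubated 24 h (37 °C, 5% CO2). They were then exposed for 48 h to 1, 5, 10, 20, 50 and 100 µM, diluted in medium from DMSO stocks. MTT (5 mg/mL, 20 µL) was added for 4 h, formazan dissolved in DMSO, and A490 read. Each concentration was run in triplicate. IC50 is the mean from dose-response curves of at least three independent experiments; cisplatin was the positive control.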

[2] = biological target: Heat shock protein HSP90 (Homo sapiens) (UniProt P07900+P08238)
[3] = system: HeLa; assay: Antiproliferative activity against human HeLa cells assessed as reduction in cell viability after 48 hrs by MTT assay; assay type: functional, cell-based; procedure, shortened: as §1
[4] = system: MDA-MB-231; assay: Antiproliferative activity against human MDA-MB-231 cells assessed as reduction in cell viability after 48 hrs by MTT assay; assay type: functional, cell-based; conditions: MDA-MB-231, 48 h

| IC50 [1] | ΔTm [2] | IC50 [3] | IC50 [4] | deltaTm [2] | SMILES |
| --- | --- | --- | --- | --- | --- |
| 51.3 µM | -1.3 °C | 33.7 µM | 55.2 µM |  | c1ccc(Oc2ccc(/N=C3\CCC[C@@H]4[C@H]5CCCN6CCC[C@@H](CN34)[C@@H]56)cc2)cc1 |
| > 100 µM |  | > 100 µM | 73.4 µM | inactive | Clc1ccc(/N=C2\CCC[C@@H]3[C@H]4CCCN5CCC[C@@H](CN23)[C@@H]45)cc1 |
| 11 µM | -4.91 °C | 23.7 µM | 24.6 µM |  | c1ccc(-c2ccc(/N=C3\CCC[C@@H]4[C@H]5CCCN6CCC[C@@H](CN34)[C@@H]56)cc2)cc1 |
| 86.1 µM | -1.06 °C | > 100 µM | > 100 µM |  | Cc1c(/N=C2\CCC[C@@H]3[C@H]4CCCN5CCC[C@@H](CN23)[C@@H]45)cccc1[N+](=O)[O-] |
| 14.3 µM | -3.12 °C | 23.3 µM | 22.2 µM |  | Nc1c2c(nc3ccccc13)N1C[C@@H]3CCCN4CCC[C@@H]([C@H]34)[C@H]1CC2 |

Continued, compound first:

| SMILES | IC50 [1] | ΔTm [2] | IC50 [3] | IC50 [4] | deltaTm [2] |
| --- | --- | --- | --- | --- | --- |
| COc1ccc2nc3c(c(N)c2c1)CC[C@@H]1[C@H]2CCCN4CCC[C@@H](CN31)[C@@H]24 | 10.9 µM | -5.48 °C | 18 µM | 21.2 µM |  |
| Nc1c2c(nc3ccc(F)cc13)N1C[C@@H]3CCCN4CCC[C@@H]([C@H]34)[C@H]1CC2 | 13.1 µM | -2.3 °C | 18.8 µM | 37.3 µM |  |
| Cc1ccc2nc3c(c(N)c2c1)CC[C@@H]1[C@H]2CCCN4CCC[C@@H](CN31)[C@@H]24 | 9.2 µM | -4.27 °C | 13.4 µM | 16.9 µM |  |
| Nc1c2c(nc3ccc(Br)cc13)N1C[C@@H]3CCCN4CCC[C@@H]([C@H]34)[C@H]1CC2 | 9.7 µM | -7.58 °C | 6.9 µM | 9.7 µM |  |
| O=C1C[C@@H]2[C@H]3CCCN4CCC[C@@H](CN12)[C@@H]34 | > 100 µM | 0.44 °C | > 100 µM | > 100 µM |  |

Source: ChEMBL document CHEMBL4627249, “New modification strategy of matrine as Hsp90 inhibitors based on its specific L conformation for cancer treatment” (Bioorg Med Chem, 2020)
